The source of these data is ChEMBL document CHEMBL1153087, “Synthesis of 4-thiophen-2'-yl-1,4-dihydropyridines as potentiators of the CFTR chloride channel” (Bioorg Med Chem, 2009).

The Kd is the free concentration of one partner at which half of the binding sites on the other are occupied at equilibrium, for simple one-to-one binding. In general, pKd refers to the Kd on a negative log10 scale, so that one unit is a factor of ten. Read a high pKd as a low Kd.

Calls of active or inactive are those of the source. No cut-off for these calls is given here.

The first data set addresses Voltage-gated L-type calcium channel (Rattus norvegicus, UniProt P22002+Q02485+P27732). Briefly: Inhibition of L-VDCC in rat H9C2 cells assessed as effect on calcium level by Fluo-4 fluorescence assay. The data set is classed as cell-based.
For `CCOC(=O)C1=C(C)NC(C)=C(C(=O)OCc2ccccc2)C1c1sccc1C` (stereo unspecified), the “inhibition (INH)” value is “Active”.
On the same count and under the same terms, the same measure for `COC(=O)C1=C(C)NC(C)=C(C(=O)OC)C1c1ccc(C)o1`: “Not Active”.
With `CCOC(=O)C1=C(C)NC(C)=C(C(=O)OCc2ccccc2)C1c1sccc1SCC(=O)OC` (stereo unspecified), the “inhibition (INH)” value was “Active”.
Same read-out and setting: the same measure for `COC(=O)C1=C(C)NC(C)=C(C(=O)OC)C1c1cccs1`: “Not Active”.
On to `COC(=O)C1=C(C)NC(C)=C(C(=O)OC)C1c1ccc(C)s1`, for which the “inhibition (INH)” value is “Not Active”.
For `C=CCOC(=O)C1=C(C)NC(C)=C(C(=O)OCC)C1c1sccc1C` (stereo unspecified), the “inhibition (INH)” value is recorded as “Active”.
As to `C=CCOC(=O)C1=C(C)NC(C)=C(C(=O)OCC)C1c1sccc1SCC(=O)OC` (stereo unspecified), the “inhibition (INH)” value is on record as “Active”.

The test system of another data set is FRT. Briefly: Potentiation of CFTR deltaF508 mutant expressed in FRT cells coexpressing halide sensitive YFP-H148Q/I152L mutant protein assessed as channel activation by iodide influx assay. The class given is cell-based. A digest of the protocol: (§1)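 FRT cells stably co-expressing ΔF508-CFTR and YFP-H148Q/I152L, held 20–24 h at 27 °C and assayed 48 h after plating. PBS wash, then 30 min with forskolin plus compound. 14-s YFP read (ex 500, em 535 nm) around iodide injection (100 mM final). Initial slope dF/dt extrapolated by exponential fit of final 10 s. Dose–response Hill fit gave apparent Kd and maximal effect.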
Take `COC(=O)CSc1ccsc1C1C(C(=O)OCc2ccccc2)=C(C)NC(C)=C1C(=O)OCc1ccccc1`: the outcome was Active.
Same read-out and setting: as for `COC(=O)C1=C(C)NC(C)=C(C(=O)OC)C1c1sccc1C`, the entry is “inactive”.
Still for that read-out and setting: as for `C=CCOC(=O)C1=C(C)NC(C)=C(C(=O)OCC=C)C1c1sccc1SCC(=O)OC`, the entry is “Active”; as for `COC(=O)C1=C(C)NC(C)=C(C(=O)OC)C1c1ccc([N+](=O)[O-])s1`, “Active”.
Still for that read-out and setting: the same measure for `COC(=O)C1=C(C)NC(C)=C(C(=O)OC)C1c1ccc(C)o1`: “Active”; for `C=CCOC(=O)C1=C(C)NC(C)=C(C(=O)OCC=C)C1c1sccc1C`: “Active”.
For the compound `CC1=C(C(=O)OCc2ccccc2)C(c2sccc2C)C(C(=O)OCc2ccccc2)=C(C)N1`, the result was Active.
For the compound `COC(=O)C1=C(C)NC(C)=C(C(=O)OC)C1c1ccc(C)s1`, the outcome was Active.
The same measure, in the same setting: the same measure for `C=CCOC(=O)C1=C(C)NC(C)=C(C(=O)OCC=C)C1c1cc(-c2ccccc2)cs1`: “Active”.
For the compound `CC1=C(C(=O)OCc2ccccc2)C(c2cc(-c3ccccc3)cs2)C(C(=O)OCc2ccccc2)=C(C)N1`, the outcome was Active.

Test system in a further data set: not listed separately
Briefly: Binding affinity to CFTR deltaF508 mutant expressed in FRT cells coexpressing halide sensitive YFP-H148Q/I152L mutant protein by iodide influx assay. The class given is cell-based. A digest of the protocol:
as §1
Compound `COC(=O)CSc1ccsc1C1C(C(=O)OCc2ccccc2)=C(C)NC(C)=C1C(=O)OCc1ccccc1` gave a Kd of 0.3 µM.
Turning to `COC(=O)C1=C(C)NC(C)=C(C(=O)OC)C1c1sccc1C`, binding was put at a Kd of 3.1 µM and the pKd stood at 5.51.
Take `C=CCOC(=O)C1=C(C)NC(C)=C(C(=O)OCC=C)C1c1sccc1SCC(=O)OC`: the Kd came to 1.3 µM and the pKd is 5.89.
For `O=c1c(-c2ccc(O)cc2)coc2cc(O)cc(O)c12` [GENISTEIN], the Kd was 16.7 µM.
Same read-out and setting: as for `C=CCOC(=O)C1=C(C)NC(C)=C(C(=O)OCC=C)C1c1ccc([N+](=O)[O-])s1`, the figure is 3.8 µM.
`CCOC(=O)C1=C(C)NC(C)=C(C(=O)OCc2ccccc2)C1c1sccc1C` (stereo unspecified): the affinity, expressed as Kd, was 0.5 µM and the pKd is 6.3.
`COC(=O)C1=C(C)NC(C)=C(C(=O)OC)C1c1ccc([N+](=O)[O-])s1` yielded a Kd of 8.3 µM.
The compound `COC(=O)C1=C(C)NC(C)=C(C(=O)OC)C1c1ccc(C)o1` gave a Kd of 6 µM and a pKd of 5.22.
The matching figures for `C=CCOC(=O)C1=C(C)NC(C)=C(C(=O)OCC=C)C1c1sccc1C`: 1 µM and 6.
For `CC1=C(C(=O)OCc2ccccc2)C(c2sccc2C)C(C(=O)OCc2ccccc2)=C(C)N1` the same measures were 0.7 µM and 6.15.
In turn, `CCOC(=O)C1=C(C)NC(C)=C(C(=O)OCc2ccccc2)C1c1sccc1SCC(=O)OC` (stereo unspecified) came in with a Kd of 0.3 µM and a pKd of 6.52.
For `COC(=O)C1=C(C)NC(C)=C(C(=O)OC)C1c1cccs1`, binding was characterised by a dissociation constant (Kd) of 9.5 µM and the pKd came out at 5.02.
For `COC(=O)C1=C(C)NC(C)=C(C(=O)OC)C1c1ccc(C)s1` the same measures were 6 µM and 5.22.
For `C=CCOC(=O)C1=C(C)NC(C)=C(C(=O)OCC=C)C1c1cc(-c2ccccc2)cs1` the same measures were 1.5 µM and 5.82.
`C=CCOC(=O)C1=C(C)NC(C)=C(C(=O)OCC)C1c1sccc1C` (stereo unspecified) displayed a Kd of 0.3 µM and a pKd of 6.52.
As for `CC1=C(C(=O)OCc2ccccc2)C(c2cc(-c3ccccc3)cs2)C(C(=O)OCc2ccccc2)=C(C)N1`, the Kd worked out at 16.5 µM and the pKd was 4.8.
Consider `CC1=C(C(=O)OCc2ccccc2)C(c2ccc([N+](=O)[O-])s2)C(C(=O)OCc2ccccc2)=C(C)N1`, for which the Kd amounted to 13.1 µM and the pKd was determined as 4.88.
The matching figures for `CCOC(=O)C1=C(C)NC(C)=C(C(=O)OCC)C1c1sccc1C`: 5.7 µM and 5.24.
For `C=CCOC(=O)C1=C(C)NC(C)=C(C(=O)OCC)C1c1sccc1SCC(=O)OC` (stereo unspecified) the same measures were 1.9 µM and 5.72.
